Test results from ChEMBL document CHEMBL1152984, “Design, synthesis, and structure-activity relationships of benzophenone-based tetraamides as novel antibacterial agents” (J Med Chem, 2009).
≈ marks a conversion by molar mass, not a printed value. Calls of active or inactive are those of the source. The calls are words filed in the database; no cut-off is given here.

How the values were obtained:
Staphylococcus aureus [1] = assay: Antibacterial activity against methicillin-resistant Staphylococcus aureus; type: functional
Nucleic Acid [2] = assay: Binding affinity to DNA AT hairpin (5'-CGAAAAACAAAAAGTTTTTCG- 3') oligonucleotide by ethidium bromide displacement assay; type: nucleic-acid assay
How it was run: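 DNA binding: ethidium bromide (4.0 μM) and AT hairpin (8.0 μM) in 0.1 M Tris-HCl with 25 mM NaCl, pH 7.0, were titrated with compound. Fluorescence (ex 545, em 595 nm) was read after 5 min and corrected for volume. K = K_EB[E]/[agent], where [agent] is the concentration that lowers fluorescence by 50%.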

Staphylococcus aureus [3] = assay: Antibacterial activity against vancomycin-resistant Staphylococcus aureus; type: functional
Staphylococcus aureus [4] = assay: Antibacterial activity against Staphylococcus aureus ATCC 29213 assessed as inhibition of protein synthesis at 0.5 to 8 times MIC treated 5 mins before [3H]leucine challenge measured after 30 mins by [3H]leucine incorporation assay; type: functional, organism-based
How it was run: (§1)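 Cells were added to triplicate wells with compound (0.25-4.0 μg/mL), with 5% DMSO as the no-drug control; protein-synthesis reactions used M9 minimal medium. After 5 min at room temperature, 0.5-1.0 μCi of [3H]thymidine, uridine, N-acetylglucosamine or leucine was added. Reactions ran 15-30 min (60 min for cell wall). Cold-TCA precipitates were filtered, washed and scintillation-counted.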

Staphylococcus aureus [5] = assay: Antibacterial activity against Staphylococcus aureus ATCC 29213 assessed as inhibition of RNA synthesis at 0.5 to 8 times MIC treated 5 mins before [3H]uridine challenge measured after 30 mins by [3H]uridine incorporation assay; type: functional, organism-based; how it was run: as §1
CHO = assay: Cytotoxicity against CHO cells assessed as cell viability at 25 to 100 times MIC after 24 hrs by MTS assay; type: cell-based, Cricetulus griseus; conditions: chinese hamster
How it was run: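 CHO cells in RPMI-1640 were seeded at 5000 cells/well, allowed to attach overnight, then exposed to 25, 50 and 100 mg/L for 24 h. MTS was added for 120 min and absorbance read at 505 nm. Results are % versus untreated controls (with or without 5% DMSO), from at least three experiments.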

Enterococcus = assay: Antibacterial activity against vancomycin-resistant Enterococcus; type: functional
Escherichia coli = assay: Antibacterial activity against Escherichia coli; type: functional
Staphylococcus aureus [6] = assay: Antibacterial activity against glycopeptide-intermediate Staphylococcus aureus; type: functional
Staphylococcus aureus [7] = assay: Antibacterial activity against Staphylococcus aureus ATCC 29213 assessed as inhibition of DNA synthesis at 0.5 to 8 times MIC treated 5 mins before [3H]thymidine challenge measured after 30 mins by [3H]thymidine incorporation assay; type: functional, organism-based; how it was run: as §1
Staphylococcus aureus [8] = assay: Antibacterial activity against Staphylococcus aureus assessed as depolarization at 4 mg/L measured for 60 mins by fluorescence spectrophotometer relative to nisin; type: functional, organism-based
How it was run: (§2)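 Cells were loaded with 0.4 μM diSC3(5) for 1 h at 37 °C, then KCl was added. After compound addition in a stirred cuvette at 37 °C, fluorescence (ex 622, em 670 nm) was followed for 60 min. Cells plus dye gave the background; the change was expressed as % of the nisin control (100%).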

Staphylococcus aureus [9] = assay: Antibacterial activity against Staphylococcus aureus ATCC 29213 assessed as inhibition of cell wall synthesis at 0.5 to 8 times MIC treated 5 mins before [3H]N-acetylglucosamine challenge measured after 30 mins by [3H]N-acetylglucosamine incorporation assay; type: functional, organism-based
Staphylococcus aureus [10] = assay: Antibacterial activity against Staphylococcus aureus ATCC 29213 assessed as inhibition of lipid synthesis at 0.5 to 8 times MIC treated 5 mins before [3H]glycerol challenge measured after 60 mins by [3H]glycerol incorporation assay; type: functional, organism-based
How it was run: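 Lipid synthesis: early-exponential S. aureus was mixed in triplicate with compound (0.25-4.0 μg/mL) or cerulenin. After 5 min at room temperature, [3H]glycerol (0.5 μCi) was added. Mixtures were centrifuged, and the organic phase was dried and counted by liquid scintillation.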

Staphylococcus aureus [11] = assay: Antibacterial activity against Staphylococcus aureus assessed as depolarization at 32 mg/L measured for 60 mins by fluorescence spectrophotometer relative to nisin; type: functional, organism-based; how it was run: as §2
Nucleic Acid [12] = assay: Binding affinity to Escherichia coli DNA at 25 to 200 ug/mL by Hoescht dye competition assay; type: nucleic-acid assay
Nucleic Acid [13] = assay: Binding affinity to Staphylococcus aureus DNA at 25 to 200 ug/mL by Hoescht dye competition assay; type: nucleic-acid assay
How it was run: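 Compounds at 25, 50, 100, 150 and 200 mg/L were added in triplicate, and the drop in emission at 461 nm was measured against Hoechst-stained untreated cells.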

Staphylococcus aureus [14] = assay: Antibacterial activity against Staphylococcus aureus ATCC 29213 assessed as inhibition of protein synthesis at 8 times MIC treated 5 mins before [3H]leucine challenge measured after 30 mins by [3H]leucine incorporation assay; type: functional, organism-based; how it was run: as §1

| SMILES | MIC (Staphylococcus aureus [1]) [mg/L] | Ka (Nucleic Acid [2]) [×10⁶ /M] | MIC (Staphylococcus aureus [3]) [mg/L] | other results |
| --- | --- | --- | --- | --- |
| Cn1cc(NC(=O)c2ccc(C(O)c3ccc(C(=O)Nc4cc(C(=O)NCCN5CCCCC5)n(C)c4)cc3)cc2)cc1C(=O)NCCN1CCCCC1 | > 32 | 0.0098 | > 32 | – |
| CN(C)c1ccc(NC(=O)c2cc(NC(=O)c3ccc(C(=O)c4ccc(C(=O)Nc5cc(C(=O)Nc6ccc(N(C)C)cc6)n(C)c5)cc4)cc3)cn2C)cc1 | > 32 | 0.391 | > 32 | – |
| Cn1cc(NC(=O)c2ccc(C(=O)c3ccc(C(=O)Nc4cc(C(=O)NCCN5CCCCC5)n(C)c4)cc3)cc2)cc1C(=O)NCCN1CCCCC1 | 0.5 (≈ 0.68 µM) | 0.931 | 1 (≈ 1.36 µM) | Activity (Staphylococcus aureus [4]): inactive; Activity (Staphylococcus aureus [5]): inactive; Activity (CHO): Not Active; MIC (Enterococcus): 4 mg/L (≈ 5.44 µM); MIC (Escherichia coli): 16 mg/L (≈ 21.8 µM); MIC (Staphylococcus aureus [6]): 0.5 mg/L (≈ 0.68 µM); Activity (Staphylococcus aureus [7]): inactive; Activity (Staphylococcus aureus [8]): Active; Activity (Staphylococcus aureus [9]): inactive; Activity (Staphylococcus aureus [10]): inactive |
| Cn1cc(NC(=O)c2ccc(Cc3ccc(C(=O)Nc4cc(C(=O)NCCN5CCCC5)n(C)c4)cc3)cc2)cc1C(=O)NCCN1CCCC1 | > 32 | 0.154 | > 32 | – |
| Cn1cc(NC(=O)c2ccc(C(=O)c3ccc(C(=O)Nc4cn(C)c(C(=O)NCCN5CCCC5)n4)cc3)cc2)nc1C(=O)NCCN1CCCC1 | 32 (≈ 45.1 µM) | – | 32 (≈ 45.1 µM) | – |
| Cn1cc(NC(=O)c2ccc(C(=O)c3ccccc3)cc2)cc1C(=O)NCCN1CCCCC1 | – | 0.227 | – | – |
| Cn1cc(NC(=O)CCCCCCCCCCCC(=O)Nc2cc(C(=O)NCCN3CCCC3)n(C)c2)cc1C(=O)NCCN1CCCC1 | > 32 | 0.021 | > 32 | Activity (Staphylococcus aureus [11]): inactive |
| Cn1cc(NC(=O)c2ccc(Cc3ccc(C(=O)Nc4cc(C(=O)NCCN5CCCCC5)n(C)c4)cc3)cc2)cc1C(=O)NCCN1CCCCC1 | > 32 | 0.0238 | > 32 | – |
| Cn1cc(NC(=O)c2ccccc2)cc1C(=O)NCCN1CCCC1 | > 32 | 0.11 | > 32 | – |
| Cn1cc(NC(=O)c2ccc(C(O)c3ccc(C(=O)Nc4cc(C(=O)NCCN5CCCC5)n(C)c4)cc3)cc2)cc1C(=O)NCCN1CCCC1 | > 32 | 0.175 | > 32 | – |
| CN1CCN(CCCNC(=O)c2cc(NC(=O)c3ccc(C(=O)c4ccc(C(=O)Nc5cc(C(=O)NCCCN6CCN(C)CC6)n(C)c5)cc4)cc3)cn2C)CC1 | > 32 | 0.108 | > 32 | Activity (Nucleic Acid [12]): inactive; Activity (Nucleic Acid [13]): inactive |
| CC(=O)NC[C@H]1CN(c2ccc(N3CCOCC3)c(F)c2)C(=O)O1 | – | – | – | Activity (Staphylococcus aureus [14]): Active |
